High-throughput results as filed in PubChem BioAssay.
ASAP1 GAP inh = blocks human ASAP1-stimulated Arf1 GTP hydrolysis; inhibition, % at 16.5 µM; GDP FP detection; 360,000 tested, 0.19% active; AID 624377; Q9ULH1; in the data active means inhibition above about 25%;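 further: 0% = vehicle with enzyme and substrate and 100% = no enzyme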
MBD2 DNA inh = blocks human MBD2 binding to methylated DNA. Q9UBB5. TR-FRET, MBD2 binding to methylated oligonucleotide. inhibition, % at 4.4 µM. 370,000 tested, 0.31% active. AID 686964; in the data active means inhibition above about 13%
Target sequence (Q9UBB5 whole entry, looked up): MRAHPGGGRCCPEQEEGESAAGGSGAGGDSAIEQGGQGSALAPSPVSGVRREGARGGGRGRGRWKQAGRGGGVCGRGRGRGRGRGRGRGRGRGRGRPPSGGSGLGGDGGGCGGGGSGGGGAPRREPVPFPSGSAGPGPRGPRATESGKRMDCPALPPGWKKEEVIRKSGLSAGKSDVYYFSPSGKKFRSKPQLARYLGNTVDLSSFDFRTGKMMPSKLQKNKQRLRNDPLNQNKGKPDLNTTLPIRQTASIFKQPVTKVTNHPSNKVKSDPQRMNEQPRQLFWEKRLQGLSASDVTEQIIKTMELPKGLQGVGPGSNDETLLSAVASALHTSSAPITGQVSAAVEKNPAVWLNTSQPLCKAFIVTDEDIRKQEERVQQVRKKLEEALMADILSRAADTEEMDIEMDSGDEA
UHRF1 binding = blocks human UHRF1 binding to methylated DNA. 370,000 tested, 0.75% active. inhibition, % at 4.4 µM. UHRF1 binding to methylated oligo, TR-FRET; in the data active means inhibition above about 21%;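 further: UHRF1 SRA domain binding a hemimethylated CpG hairpin DNA probe; 0% = median of test compound wells and 100% = reference inhibitor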
TCR CD3 inh = blocks the human TCR-CD3 interaction. TAMRA-labeled TCR probe fluorescence, biochemical. inhibition, % at 9.4 µM. 360,000 tested, 0.37% active. AID 651800; in the data active means inhibition above about 19%;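 further: recombinant mutant TCR 2C K166C tagged with TAMRA read by polarization; 0% = receptor in buffer alone and 100% = receptor with positive control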
LEDGF integ inh = blocks HIV-1 LEDGF/p75-dependent DNA integration; 370,000 tested, 0.64% active; TR-FRET IN-LEDGF/p75 DNA integration, Eu/Cy5; AID 743269; inhibition, % at 3.7 µM;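 active means inhibition above the screen-wide mean plus 3 SD, cut at about 13% in these data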;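 further: signal is the Cy5 over europium emission ratio at 671 and 618 nm; 0% = plate median of compound wells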
ARFGAP1 inhibitor = inhibits rat ARF GTPase activating protein 1 | Q62848 | Arfgap1-stimulated ARF1 GTP hydrolysis, GDP FP detection | inhibition, % at 16.5 µM | 360,000 tested, 0.26% active;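 active means inhibition above a per-plate limit, mean inhibition of low control wells plus 3 SD, cut at about 25% in these data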;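 further: 0% = DMSO wells with enzyme and 100% = wells lacking Arfgap1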
Target sequence (Q62848 1-136 limits assumed): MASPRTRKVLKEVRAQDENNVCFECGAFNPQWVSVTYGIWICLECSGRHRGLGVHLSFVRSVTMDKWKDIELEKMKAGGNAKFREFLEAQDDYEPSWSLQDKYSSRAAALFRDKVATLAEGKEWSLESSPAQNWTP
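Repeats: one replicate per compound; assay system: rat Arfgap1 catalytic domain, aa 1-136; times: enzyme reaction 120 min at 25 °C after 20 min preincubation; detection: FP of antibody-bound GDP Alexa 633 tracer, ex 620/em 688 nm; benchmarks: high control wells lacking Arfgap1, low control full reaction with DMSO; reagent: human ARF1(Δ1-17)-GTP substrate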
Active calls of the source: *; . = no result given. Compounds with a hit are over-represented: about 2% of the library has one in this group of screens.

SMILES	ASAP1 GAP inh	MBD2 DNA inh	UHRF1 binding	TCR CD3 inh	LEDGF integ inh	ARFGAP1 inhibitor
Cc1cc(OCCN2CCOCC2)ccc1Cl	7	4	22*	-4	0	-2
Cc1cccc(C)c1OC1(c2ccccc2)OC(=O)c2ccccc21 (configuration not stated)	-1	2	-4	3	0	-14
CC(C)OC(=O)c1cccnc1N1CCN(c2ccc(F)cc2)CC1	6	8	23*	5	2	8
CC1=C(C(=O)N(C)C)CC(CC(=O)NCCCN(C)C)C(=O)N1CCCN1CCCC1=O (configuration not stated)	-8	3	24*	1	-2	4
COc1ccc([N+](=O)[O-])cc1NC1CCN(C(=O)c2cccs2)CC1	13	-1	-2	-3	1	-14
N#Cc1cccc(NC(=O)CNc2cccc(S(=O)(=O)N3CCCCC3)c2)c1	13	0	1	7	2	-1
COC(=O)[C@@H]1CCCN1Cc1nc(Cc2ccc(OC)c(OC)c2)no1	6	-2	33*	-4	1	5
CC(C)CC(=O)Nc1cccc(C(C)O)c1 (configuration not stated)	7	-2	21*	1	4	-6
Cc1ccc(S(=O)(=O)N2CCCCC2)cc1NC(=O)COC(=O)c1ccc(O)cc1	-10	-1	34*	-3	-2	-2
CCCC(=O)OC12CCCN(C1)/C(=C/c1cccc(Cl)c1)C2 (configuration not stated)	.	4	0	.	-1	.
CN(C(=O)COC(=O)C1CCN(S(=O)(=O)c2ccc3c(c2)OCCO3)CC1)C1CCS(=O)(=O)C1 (configuration not stated)	-1	-1	1	0	4	6
CC(C)C[C@@H](CNCC(=O)[C@H](C)NC(=O)c1[nH]cnc1C(=O)N[C@@H](C)CN)NC(=O)c1nc[nH]c1C(=O)N[C@@H](C)C(=O)O	-13	12	22*	2	-3	-13
CCOC(=O)[C@]12CCCCC/C=C\1N(Cc1ccc(OC)cc1)C(=O)[C@H]2CC(=O)NCCC(C)C	.	2	-1	.	-2	.
CC(C)(C)c1nnc(N/N=C/c2ccc(Br)cc2)n(N)c1=O	-5	-2	-1	-7	-2	-9
Cc1[nH]n(-c2ccccc2)c(=O)c1C(=O)c1cccc(F)c1	1	-3	5	-1	2	3
CCCOc1ccc(C(=O)N/N=C/c2ccc(-c3ccc(S(=O)(=O)Nc4ncccn4)cc3)o2)cc1	5	0	70*	3	2	-14
COC(=O)c1ccc2c(=O)n(Cc3ccco3)c(SCC(=O)Nc3ccc(C)c(Cl)c3)nc2c1	-10	5	1	3	-2	-8
COc1ccc(NC(=S)NN2CCN(C)CC2)cc1OC	2	-1	22*	-3	3	-8
O=C(NCCCN1CCOCC1)c1nn(-c2ccccc2)c(=O)c2ccccc12	-5	4	-1	0	-1	-7
Cn1c2c(c(=O)n(C)c1=O)C(c1ccc(C(F)(F)F)cc1)CC(=O)N2 (configuration not stated)	1	-5	31*	5	-1	9
Cc1ccc(S(=O)(=O)CCC(=O)OCC(=O)c2ccc(F)cc2)cc1	1	4	2	-9	-7	7
CC1(c2nnnn2Cc2ccccc2)CCCCC(=O)N1Cc1cccs1 (configuration not stated)	.	4	4	.	0	.
O=C(CCN1C(=O)/C(=C\c2ccco2)SC1=S)Nc1ccc(C(=O)O)c(O)c1	-6	9	62*	8	70*	-6
CC(Cc1c[nH]c2ccccc12)C(=O)O (configuration not stated)	0	12	23*	1	3	3
CCCCOCCCNC(=S)Nc1ccc(S(=O)(=O)N2CCOCC2)cc1	12	-7	1	2	3	6
SMILES	ASAP1 GAP inh	MBD2 DNA inh	UHRF1 binding	TCR CD3 inh	LEDGF integ inh	ARFGAP1 inhibitor
Cc1ccc(-n2c(=O)cc(N3CC(C)CC(C)C3)[nH]c2=O)cc1 (configuration not stated)	-5	-7	0	4	3	-8
COc1cccc2cc(-c3nnc(-c4ccccc4)o3)c(=O)oc12	12	2	21*	4	1	12
N/C(Cc1ccc(Cl)cc1Cl)=N\OC(=O)Cc1cccs1	-1	3	58*	-10	-6	-2
CCOc1cc(/C=C2\C(=O)N(CCc3ccc(OC)c(OC)c3)C(C)=C2C(=O)OC)ccc1O	1	-4	-8	-1	2	-6
C#CCOCCOCCOCCNc1nc(N2CCOCC2)nc(N2CCN(C(=O)CCCCCCCCCCNC(=O)[C@@H]([C@H](C)CC)n3cc(CCCCCN)nn3)CC2)n1	-13	8	22*	-5	6	10
Cc1cc(O)cc(C)c1NS(=O)(=O)c1ccc2ccccc2c1	4	0	3	3	-2	-4
Cc1oc(-c2cccc(Cl)c2)nc1CS(=O)(=O)CC(=O)NCCN1CCOCC1	-10	-3	0	5	4	4
O=C(Cc1ccccc1)N/N=C/c1cc(Br)c(Br)o1	27*	-2	4	0	0	18
Cc1noc(C)c1NC(=O)Nc1ccc2c(c1)C(=O)N([C@H](C)CO)C[C@@H](C)[C@@H](CN(C)S(=O)(=O)c1cn(C)cn1)OCCCC[C@H](C)O2	-5	1	2	1	-1	-12
CC(C(=O)N1CCc2ccccc21)N(C)CC(=O)Nc1ccccc1Cl (configuration not stated)	4	-2	33*	-4	1	-4
Cc1ccc(S(=O)(=O)N2CCOCC2)cc1NC(=O)COC(=O)c1ccc(Br)o1	1	-3	4	-3	-4	-19
COc1ccc2cc(C(=O)NCc3ccco3)c(=O)oc2c1	10	0	-12	5	3	12
COc1ccc(-c2nc3c4ccccc4ccn3c2Cc2cccc(Cl)c2)cc1OC	0	5	23*	-5	-3	12
Cc1ccc(NC2C(=O)NC(=O)NC2=O)cc1	32*	2	-7	-3	0	17
Cn1cc(S(=O)(=O)Oc2ccccc2)c(=O)n(C)c1=O	-18	4	28*	3	-6	5
CCc1ccc(N2CC(C(=O)N(CC)CC(=O)Nc3c(F)cccc3F)CC2=O)cc1 (configuration not stated)	-9	-2	3	5	0	1
COC(=O)[C@]12CCCCC=C1N(Cc1ccc(OC)cc1)C(=O)[C@@H]2CC(=O)NCc1ccc(C)o1	.	1	0	.	-1	.
O=C(CN1CCN(c2ccccn2)CC1)Nc1ccccc1	0	-3	0	11	-3	-5
CCn1c(=O)cc(SCC(=O)NCCCN2CCN(c3ccc(F)cc3)CC2)c2ccccc21	8	-2	21*	4	-1	5
